Test results as given in ChEMBL document CHEMBL1152863, “Synthesis, HIV-RT inhibitory activity and SAR of 1-benzyl-1H-1,2,3-triazole derivatives of carbohydrates” (Eur J Med Chem, 2009).

What was measured:
[1] = target: Human immunodeficiency virus type 1 reverse transcriptase (Human immunodeficiency virus 1) (UniProt Q72547); assay: Inhibition of polymerase activity of HIV1 recombinant reverse transcriptase expressed in Escherichia coli at 50 uM
Method in brief: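 Single-concentration test: compounds at 50 on recombinant HIV-1 RT (66 kDa, E. coli-expressed from pUC12N, Sephadex G-25 fraction) polymerase activity. 50 mM Tris-HCl pH 7.8, 6 mM MgCl2, 1 mM DTT, 50 mM KCl, dTTP with [3H]dTTP, poly(rA)·oligo(dT) template-primer, 1 U enzyme; 30 min at 37 °C; TCA precipitation onto filters, incorporated 3H by scintillation counting.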

[2] = Cytotoxicity against african green monkey Vero cells after 72 hrs by MTT assay; format: cell-based; settings: chlorocebus sabaeus
Method in brief: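 Vero cells grown in DMEM with 5% FBS, penicillin/streptomycin, 37 °C, 5% CO2; monolayers of about 10^4 cells exposed to several compound concentrations for 72 h. MTT solution (1 mg/mL) then added to assess viability. CC50 obtained by linear regression of dose-response curves; duplicates, at least three independent experiments.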

[3] = target: Human immunodeficiency virus type 1 reverse transcriptase (Human immunodeficiency virus 1, UniProt Q72547); assay: Inhibition of polymerase activity of HIV1 recombinant reverse transcriptase expressed in Escherichia coli
Method in brief: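 Recombinant HIV-1 RT (66 kDa) expressed in E. coli from plasmid pUC12N, partly purified by Sephadex G-25; compounds tested at different concentrations (0.01-50). Reaction: 50 mM Tris-HCl pH 7.8, 6 mM MgCl2, 1 mM DTT, 50 mM KCl, dTTP plus [3H]dTTP, poly(rA)·oligo(dT), 1 U enzyme; 37 °C, 30 min; stopped with ice-cold 5% TCA/pyrophosphate, filter-collected, 3H counted by scintillation.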

Compound | inhibition [1] [%] | CC50 at 72 h [2] [µM] | IC50 [3] [µM]
Cc1c(C(=O)OC[C@@]2(O)OC[C@@H](O)[C@@H](O)[C@@H]2O)nnn1Cc1ccccc1 | 35.8 | 800 | 
Cc1c(C(=O)O[C@@H]2[C@H]3OC(C)(C)O[C@H]3O[C@@H]2[C@H]2COC(C)(C)O2)nnn1Cc1ccccc1 | 64.7 | 208 | 5
Cc1c(C(=O)OC[C@@]23OC[C@H]4OC(C)(C)O[C@H]4[C@@H]2OC(C)(C)O3)nnn1Cc1ccccc1 | 47.9 | 3380 | 
Cc1c(C(=O)OC[C@H]2O[C@H](O)[C@H](O)[C@@H](O)[C@H]2O)nnn1Cc1ccccc1 | 45.6 | 25600 | 
Cc1c(C(=O)O[C@H]2[C@@H]3OC(C)(C)O[C@@H]3CO[C@]23COC(C)(C)O3)nnn1Cc1ccccc1 | 43.5 | 2750 | 
Cc1c(C(=O)OC[C@H]2O[C@@H]3OC(C)(C)O[C@@H]3[C@H]2OCc2ccccc2)nnn1Cc1ccccc1 | 65.4 | 724 | 1.98
Cc1c(C(=O)O[C@H]2[C@@H](O)[C@H](O)O[C@H](CO)[C@H]2O)nnn1Cc1ccccc1 | 14 | 1440 | 
Cc1c(C(=O)O[C@H]2[C@H]3OC(C)(C)O[C@H]3O[C@@H]2[C@H]2COC(C)(C)O2)nnn1Cc1ccccc1 | 3 | 3530 | 
Cc1c(C(=O)OC[C@H]2O[C@H](O)[C@H](O)[C@H]2OCc2ccccc2)nnn1Cc1ccccc1 | 36.2 | 596 | 
CO[C@@H]1O[C@H](COC(=O)c2nnn(Cc3ccccc3)c2C)[C@H]2OC(C)(C)O[C@@H]12 | 63.6 | 837 | 2.2
Cc1c(C(=O)O[C@H]2[C@H](O)[C@@H](CO)OC(O)[C@@H]2O)nnn1Cc1ccccc1 (some centres not stated) | 35.9 | 1800 | 
Cc1c(C(=O)O[C@H]2[C@H](O)[C@H](O)CO[C@]2(O)CO)nnn1Cc1ccccc1 | 45.6 | 649 | 
Cc1c(C(=O)OC[C@H]2O[C@@H](O)[C@H](O)[C@@H]2O)nnn1Cc1ccccc1 | 33.2 | 1170 | 
Cc1cn([C@H]2C[C@H](N=[N+]=[N-])[C@@H](CO)O2)c(=O)[nH]c1=O [ZIDOVUDINE] |  | 126 | 
Cc1c(C(=O)OC[C@H]2O[C@@H]3OC(C)(C)O[C@@H]3[C@H]3OC(C)(C)O[C@H]32)nnn1Cc1ccccc1 | 28.8 | 123 | 
